Results from paper PMC7453566 (ACS Central Science, 2020).
Where a name gives a salt, the structure may show the parent alone.

What was measured:
[1] = system: citrate concentration in INS-1 cells; assay: Citrate quantification with Citron1 in INS-1 cells treated with glucose or BTC; type: cell-based, rat
Method in brief: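 INS-1 cells express the direct-response citrate biosensor in the cytosol or in mitochondria and are imaged in Krebs-Ringer buffer, with 20 mM glucose then 2 mM test compound, or test compound without glucose. Concentrations are read from in situ titration curves in digitonin-permeabilized cells (cytosol n = 62, mitochondria n = 34 cells). Each value is the average of triplicates; s.e.m. is given.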

[2] = system: citrate concentration in HeLa cells; assay: Imaging of glucose- or drug-induced citrate concentration changes in HeLa cells; type: cell-based
[3] = system: Citroff1; type: cell-based, HeLa; conditions: read-out: in situ Kd (Citroff1); n = 26
Method in brief: (§1)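 HeLa cells (ATCC CCL-2) express the biosensor from a CMV promoter, untargeted (cytoplasmic/nuclear). Cells are imaged, permeabilized with digitonin, then titrated stepwise with citrate (0.1 to ∼20 mM) in the imaging buffer, allowing at least 250 s per step. The mean response versus citrate gives the in situ calibration curve, from 128 cells or 26 cells; s.e.m. is given.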

[4] = target: CF98; type: binding; conditions: read-out: Kd (CF98)
[5] = system: Citron1; type: cell-based, HeLa; conditions: read-out: in situ Kd (Citron1); n = 128
Method in brief: as §1

[6] = system: citrate concentration in INS-1 cells; conditions: stimulatory glucose; cited from earlier work

O=C(O)c1cccc(C(=O)O)c1C(=O)O [BTC, 1,2,3-benzenetricarboxylate]
citrate concentration, following increase ([1]; 2 mM BTC after glucose addition): ~18 mM
citrate concentration, pronounced decrease after treatment ([1]; 2 mM BTC after glucose addition, from ∼25 mM): ~10 mM
citrate concentration after treatment ([1]; 2 mM BTC in the absence of glucose, from ∼3 mM): less than 2 mM

N#C/C(=C\c1cn(-c2ccccc2)c2ccccc12)C(=O)O [UK-5099, reference compound]
subsequent change of Citron1 fluorescence ([2]; HeLa mitochondria, 25 μM): sustained decrease
transient increase of Citron1 fluorescence ([2]; HeLa mitochondria, 25 μM, likely DMSO artifact per authors): 20%

O=C(O)CC(O)(CC(=O)O)C(=O)O [citrate, citrate (2-hydroxypropane-1,2,3-tricarboxylate)]
Kd [3]: 0.13 mM
Kd [4]: ~9 mM
Kd [5]: 5.7 mM

OC[C@H]1OC(O)[C@H](O)[C@@H](O)[C@@H]1O (stereo partly drawn) [glucose]
fold increase in the concentration of citrate [6]: ~8 fold
cytosolic and mitochondrial citrate concentration after treatment ([1]; 20 mM glucose, Krebs-Ringer buffer): ~25 mM
cytosolic citrate concentration change upon glucose addition ([2]; HeLa cells starved 0.5–1 h, 20 mM glucose): substantially increased
mitochondrial citrate change upon glucose addition ([2]; HeLa cells starved 0.5–1 h, mitochondria-localized Citron1): initial transient decrease followed by a slower increase
